ChEMBL document CHEMBL1123420, “Synthesis and toxicity toward nigrostriatal dopamine neurons of 1-methyl-4-phenyl-1,2,3,6-tetrahydropyridine (MPTP) analogues” (1986)

Assays:
Type in all cases: functional
[1] = tested on: Mus musculus; test: DOPAC content in mice striata was evaluated after 1 day of administration of compound
How it was run: (§1)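 Male Swiss mice (25–40 g) dosed ip, 0.072 mmol/kg on days 1 and 2, then 0.142 mmol/kg on days 3–12. Drugs were given as 0.14 M solutions in normal saline and stored at 5 °C; saline-injected controls. Mice killed 1 day after the last injection. Striata weighed, homogenized, Sephadex-separated, then DA, DOPAC and HVA measured by HPLC-EC in μg/g tissue as mean ± error.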

[2] = tested on: Mus musculus; test: Dopamine content in mice striata was evaluated after 9 days of administration of compound
How it was run: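 Ip regimen in male Swiss mice (25–40 g): 0.072 mmol/kg on days 1–2, then 0.142 mmol/kg on days 3–12, from 0.14 M saline solutions; saline controls; n=5 per group. Animals killed 9 days after the final injection. Striatal DA measured by HPLC-EC after homogenization and Sephadex cleanup, reported in μg/g tissue.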

[3] = tested on: Mus musculus; test: HVA content in mice striata was evaluated after 1 day of administration of compound; how it was run: as §1
[4] = tested on: Mus musculus; test: Dopamine content in mice striata was evaluated after 1 day of administration of compound; how it was run: as §1

| SMILES | Content [1] | Content [2] | Content [3] | Content [4] |
| --- | --- | --- | --- | --- |
| CC1=C(c2ccccc2)CC(C)N(C)C1.O=C(O)/C=C/C(=O)O (stereo not drawn) | 1.18 ug (g of tissue)-1 | 14.49 ug (g of tissue)-1 | 1.27 ug (g of tissue)-1 | 15.22 ug (g of tissue)-1 |
| CN1CC=C(c2ccccc2)CC1.Cl | 0.31 ug (g of tissue)-1 | 4.34 ug (g of tissue)-1 | 0.61 ug (g of tissue)-1 | 3.16 ug (g of tissue)-1 |
| CC1=C(c2ccccc2)CCN(C)C1.Cl | 1.22 ug (g of tissue)-1 | 13.85 ug (g of tissue)-1 | 1.26 ug (g of tissue)-1 | 13.68 ug (g of tissue)-1 |
| CN1CC=C(c2ccccc2)C(C)(C)C1.Cl | 1.31 ug (g of tissue)-1 | 17.28 ug (g of tissue)-1 | 1.39 ug (g of tissue)-1 | 17.28 ug (g of tissue)-1 |
| CC1CN(C)C(C)C=C1c1ccccc1.Cl (stereo not drawn) | 1.36 ug (g of tissue)-1 | 14.65 ug (g of tissue)-1 | 1.39 ug (g of tissue)-1 | 14.42 ug (g of tissue)-1 |
| CN(C)C/C=C/c1ccccc1.Cl | 1.37 ug (g of tissue)-1 | 14.56 ug (g of tissue)-1 | 1.11 ug (g of tissue)-1 | 13.6 ug (g of tissue)-1 |
| CC1CN(C)CC=C1c1ccccc1.Cl (stereo not drawn) | 1.11 ug (g of tissue)-1 | 13.35 ug (g of tissue)-1 | 1.14 ug (g of tissue)-1 | 13.21 ug (g of tissue)-1 |
